Source: PubChem (several laboratories)
An excerpt weighted towards active compounds, which were near 4.5% of everything screened.
PHOSPHO1 inh: inhibitors of human PHOSPHO1 phosphatase; recombinant PHOSPHO1, absorbance phosphatase assay; inhibition, % at 13.3 µM; actives 1.1% (n = 290,000); AID 1565; in the data active means inhibition above about 60%
Target sequence (Q8TCT1 whole entry, looked up): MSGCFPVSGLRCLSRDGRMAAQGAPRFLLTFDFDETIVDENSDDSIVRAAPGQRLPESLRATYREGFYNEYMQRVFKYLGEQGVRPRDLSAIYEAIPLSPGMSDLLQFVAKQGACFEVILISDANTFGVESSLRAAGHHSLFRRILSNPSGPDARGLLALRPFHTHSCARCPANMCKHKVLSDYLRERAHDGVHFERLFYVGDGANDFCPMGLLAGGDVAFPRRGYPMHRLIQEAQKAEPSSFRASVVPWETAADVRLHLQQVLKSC
MrgX1 antag: blocks BAM8-22 activation of human MrgX1 receptor | AID 588676 | MRGX1-HEK293 calcium flux, Fluo-4, BAM8-22 antagonism; hits give low values | B-score at 10 µM | actives 1.3% (n = 310,000) | Q96LB2;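 active means calcium-response B-score plate-corrected more than 3 library SD below zero, starting fluorescence within 5 deviations, no agonist response on first addition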;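 further: peak minus trough fluorescence over baseline after final BAM8-22 challenge near maximal dose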
RGS4 pot: RGS4 potentiation or activation; HEK293 M3R/inducible RGS4, carbachol calcium flux Fluo4; hits give low values; B-score at 10 µM; actives 0.92% (n = 310,000);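 active means B-score of the integrated calcium signal more than 4 SD below the library mean, with starting fluorescence not abnormally high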;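 further: negative B-score means reduced calcium response which marks RGS4 activation or potentiation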
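System – HEK293 FlpIn-TREx cells, stable M3R, doxycycline-inducible RGS4 · Reagent – ECmax carbachol challenge · Times – compound preincubation 20 min at room temperature before agonist · Technique – Fluo4 fluorescence kinetic imaging of calcium · Measure – B score of integrated Fluo4 ratio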
MrgX1 PAM: human MrgX1 positive allosteric modulation, primary screen. AID 588675. MrgX1-HEK293, Fluo-4 calcium flux, FDSS; hits give high values. actives 0.63% (n = 310,000). Q96LB2. B-score at 10 µM;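 active means plate-corrected calcium response at least 3 library SD above typical, normal starting fluorescence, not activating the receptor alone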;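 further: compound read alongside a low EC10 to EC30 dose of BAM8-22 agonist; peak minus trough fluorescence over baseline measured at the second addition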
RGS4 inh: inhibitors of human RGS4; B-score at 10 µM; P49798; AID 463165; actives 0.45% (n = 310,000); HEK293 M3R/RGS4 inducible, Fluo-4 calcium flux; hits give high values; triggered by carbachol at its EC20;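 active means B-score, a plate-corrected calcium signal, over three deviations above library mean, with baseline fluorescence within five deviations of library mean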;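 further: RGS4 expression induced by doxycycline in cells with stable M3 receptor; B-score is computed from the integrated fluorescence ratio over baseline after carbachol; higher B-score means a larger calcium signal and so more RGS4 inhibition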
Target sequence (P49798 whole entry, looked up): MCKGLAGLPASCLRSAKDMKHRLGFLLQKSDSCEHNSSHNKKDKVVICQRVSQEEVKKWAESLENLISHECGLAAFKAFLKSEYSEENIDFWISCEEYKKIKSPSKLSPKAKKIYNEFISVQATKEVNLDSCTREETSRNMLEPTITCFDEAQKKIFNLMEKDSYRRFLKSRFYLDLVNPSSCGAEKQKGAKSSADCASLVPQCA
MrgX1 agonist: human MrgX1 receptor agonism, primary screen; AID 588627; MrgX1-HEK293 cells, Fluo-4 calcium fluorescence, agonist mode; hits give high values; B-score at 10 µM; actives 0.44% (n = 310,000);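 active means calcium response B-score plate-corrected fluorescence ratio at least 3 library SD, with starting fluorescence B-score inside 5 SD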
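Material: HEK293 cells stably expressing human MrgX1 receptor | Quantity: 15,000 cells per well | Times: Cells plated overnight, dye loaded 0.5 h 37 °C, 0.5 h room temperature | Measured by: Kinetic Fluo-4 NW fluorescence of intracellular calcium | Control set: Positive and negative controls per plate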
RGS4 block valid: validation of RGS4 inhibitors; shares compounds with RGS4 inh; actives 65% (n = 1,700); calcium response, % at 10 µM; HEK293 M3R/RGS4, carbachol calcium Fluo-4 fluorescence; carbachol added at its EC20; 0 = buffer wells, 100 = carbachol control;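 active means duplicate-averaged calcium response above the buffer-only control mean plus 5 SD of those controls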;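 further: integrated fluorescence ratio F max minus min over baseline F0; higher response in RGS4-induced cells means RGS4 inhibition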
M3R Ca ctr: non-induced cell nonspecific activity of RGS4 inhibitors; shares compounds with RGS4 inh; HEK293 M3R non-induced, carbachol calcium Fluo-4; submaximal (EC20) carbachol stimulus; buffer wells 0%, carbachol control wells 100%; activity (percent), % at 10 µM; actives 20% (n = 1,900); AID 493000; call rule not given here;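 further: RGS4 induction absent so cells express M3R without RGS4; higher means more calcium signal and flags a non-specific hit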
RGS4 inh ctr2: signal in non-induced cells without carbachol, RGS4 inhibitor counter-screen | shares compounds with RGS4 inh | HEK293 M3R/RGS4 non-induced, Fluo-4 calcium, no carbachol; normalised: buffer wells 0%, carbachol wells 100% | calcium response (agonist-mode artifact), % at 10 µM | actives 22% (n = 1,900) | AID 493001;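 active means duplicate-averaged calcium rise in uninduced cells above buffer wells' mean plus 5 SD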
* = called active by the depositor; i = inactive; nt = no result given.

SMILES	PHOSPHO1 inh	MrgX1 antag	RGS4 pot	MrgX1 PAM	RGS4 inh	MrgX1 agonist	RGS4 block valid	M3R Ca ctr	RGS4 inh ctr2
Cc1ccc(CS/C(Nc2ccccc2C)=C(\C#N)C(N)=O)c(C)c1	-6.9	i	i	i	i	i	nt	nt	nt
COC(=O)c1ccc([N+](=O)[O-])cc1N1C(=O)C2C3CCC(C3)C2C1=O (stereo not drawn)	27.4	i	i	i	i	i	nt	nt	nt
COC(=O)c1ccccc1NC(=O)CSc1nc2cccnc2n1C	34.5	i	i	i	i	i	nt	nt	nt
COc1ccc(S(=O)(=O)Nc2ccc(O)c3ccccc23)cc1	9.7	i	i	i	6.84*	i	10.5%*	i	i
COC(=O)C1=C(O)/C(=C/c2cccc(OC)c2O)N=C1C	21.4	i	i	i	i	i	nt	nt	nt
O=C(/C=C/c1cccnc1)c1ccc([N+](=O)[O-])cc1	18.4	i	i	i	6.05*	i	43.0%*	54.5%*	i
CCOC(=O)C1=C(C)N=c2s/c(=C\c3ccncc3)c(=O)n2C1c1ccc2c(c1)OCO2 (stereo not drawn)	-21.8	i	i	i	4.7*	i	16.0%*	43.5%*	16.0%*
COc1cc(C2C3=C(CCCC3=O)Nc3[nH]n(-c4ccccc4)c(=O)c32)ccc1O (stereo not drawn)	11.2	i	nt	i	nt	i	nt	nt	nt
CSc1nncc(/C(C)=N/O)n1	7.4	i	i	i	i	i	nt	nt	nt
CCn1ccnc1CN(C)Cc1c(C(=O)N2C[C@@H](C)O[C@@H](C)C2)nc2ccc(Cl)cn12	32.2	i	i	i	i	i	nt	nt	nt
O=c1[nH]c(NCCO)nc2c1C1(CCCC1)Cc1ccccc1-2	57.0	i	i	i	8.4*	i	43.0%*	70.0%*	22.5%*
Cc1cc(C(=O)Nc2nc3ccc(Cl)cc3s2)nn1C	-11.8	i	i	i	5.01*	i	10.5%*	i	i
CCOC(=O)c1cc2c(=O)n3cccc(C)c3nc2n(Cc2ccco2)c1=NC(=O)c1cccnc1	10.4	nt	nt	nt	nt	nt	nt	nt	nt
COc1ccc(N)c2c1C(=O)c1ccccc1C2=O	3.1	i	i	i	i	i	nt	nt	nt
O=C(O)c1ccc(Nc2nc(-c3cc4ccccc4oc3=O)cs2)cc1O	-85.2	nt	i	nt	15.2*	nt	40.0%*	i	12.0%*
CCCCC1=CC2=C(c3ccco3)C(=O)C(C)(OC(=O)c3ccc(OC)cc3)C(=O)C2=CN1c1ccc(OC)cc1 (stereo not drawn)	22.1	i	i	i	5.33*	i	7.0%*	i	i
Cc1nc(NC(=O)CSc2nc3cccnc3n2C2CCCCC2)sc1C	36.3	i	i	i	i	i	nt	i	i
CC1=NN(c2ccccc2)C(=O)/C1=C/c1ccc(-c2ccc(C)c(C(=O)O)c2)o1	nt	i	i	i	17.1*	i	73.5%*	i	i
COC(=O)c1ccc(N2NC(=O)/C(=C/c3ccc(OC)c(OC)c3)C2=O)cc1	33.9	i	i	i	6.18*	i	19.5%*	40.5%*	i
